Test results from ChEMBL document CHEMBL5724801, “EUbOPEN Chemogenomics Library - Multiplex” (2024).
“And” between values parts separate entries of the source, which are not always exact repeats. Equal values may be shown once.

Test system: Fibroblast
Assay: Multiplex assay against human fibroblast
Format: toxicity, cell-based
Outline: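 Imaging took place on a CQ1 microscope at 37°C and 5% CO2 once compound had been added to live cells stained at seeding with Hoechst33342, BioTracker Green Microtubule Cytoskeleton Dye, MitoTracker Red and Annexin V Alexa Fluor 680. CellPathfinder machine-learning gating classed cells as Hoechst high-intensity objects or normal cells, classed normal cells as having healthy, pyknosed or fragmented nuclei, and classed pyknosed cells as mitotic or apoptotic. Tubulin, mitochondrial-mass and membrane-permeability phenotypes are per cents of the healthy-nucleus cells.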

[1] = 12 h, 1 µM, compound concentration 1 uM
[2] = 12 h, 10 µM, compound concentration 10 uM
[3] = 24 h, 1 µM, compound concentration 1 uM
[4] = 24 h, 10 µM, compound concentration 10 uM
[5] = 48 h, 1 µM, compound concentration 1 uM
[6] = 48 h, 10 µM, compound concentration 10 uM

In the case of `COc1ccc(Cl)cc1[C@]1(F)C(=O)Nc2cc(C(F)(F)F)ccc21` [FLINDOKALNER], the “Population Apoptotic (%)” value [1] is reported as 10.87% and 19.35%, the “Population Fragmented Nuclei (%)” value [1] is reported as 9.6% and 5.91% and the “Population Healthy Nuclei (%)” value [1] is reported as 64.41% and 80%. For the same compound, the “Population Hoechst High Intensity Objects (%)” value [1] was 0%, the “Population Membrane Permeable-Phenotype (%)” value [1] was 2.63% and 1.7% and the “Population Mitochondria Different-Phenotype (%)” value [1] was 7.02% and 9.09%. The “Population Mitotic Cells (%)” value [1] was 89.13% and 80.65%, the “Population Normal (%)” value [1] was 100% and the “Population Pyknosed Nuclei (%)” value [1] was 25.99% and 14.09%. For the same compound, the “Population Tubulin-Different-Phenotype (%)” value [1] was 10.53% and 15.34%, the “Total Cell Count” value [1] was 177 and 220 and the “Population Apoptotic (%)” value [2] was 10.2% and 11.76%. The “Population Fragmented Nuclei (%)” value [2] was 14.63% and 8.91%, the “Population Healthy Nuclei (%)” value [2] was 55.49% and 74.26% and the “Population Hoechst High Intensity Objects (%)” value [2] was 0%. The “Population Membrane Permeable-Phenotype (%)” value [2] was 5.49% and 4.67%, the “Population Mitochondria Different-Phenotype (%)” value [2] was 15.38% and 11.33% and the “Population Mitotic Cells (%)” value [2] was 89.8% and 88.24%. The “Population Normal (%)” value [2] was 100%, the “Population Pyknosed Nuclei (%)” value [2] was 29.88% and 16.83% and the “Population Tubulin-Different-Phenotype (%)” value [2] was 15.38% and 34.67%. The “Total Cell Count” value [2] was 164 and 202, the “Population Apoptotic (%)” value [3] was 14.63% and 27.27% and the “Population Fragmented Nuclei (%)” value [3] was 10.29% and 4.91%. For the same compound, the “Population Healthy Nuclei (%)” value [3] was 69.61% and 85.27%, the “Population Hoechst High Intensity Objects (%)” value [3] was 0% and the “Population Membrane Permeable-Phenotype (%)” value [3] was 3.52% and 2.09%. For the same compound, the “Population Mitochondria Different-Phenotype (%)” value [3] was 5.63% and 5.76%, the “Population Mitotic Cells (%)” value [3] was 85.37% and 72.73% and the “Population Normal (%)” value [3] was 100%. The “Population Pyknosed Nuclei (%)” value [3] was 20.1% and 9.82%, the “Population Tubulin-Different-Phenotype (%)” value [3] was 19.72% and 10.99% and the “Total Cell Count” value [3] was 204 and 224. For the same compound, the “Population Apoptotic (%)” value [4] was 4.65% and 14.29%, the “Population Fragmented Nuclei (%)” value [4] was 9.94% and 5.1% and the “Population Healthy Nuclei (%)” value [4] was 64.91% and 84.18%. For the same compound, the “Population Hoechst High Intensity Objects (%)” value [4] was 0%, the “Population Membrane Permeable-Phenotype (%)” value [4] was 3.6% and 3.03% and the “Population Mitochondria Different-Phenotype (%)” value [4] was 12.61% and 10.3%. For the same compound, the “Population Mitotic Cells (%)” value [4] was 95.35% and 85.71%, the “Population Normal (%)” value [4] was 100% and the “Population Pyknosed Nuclei (%)” value [4] was 25.15% and 10.71%. For the same compound, the “Population Tubulin-Different-Phenotype (%)” value [4] was 27.93% and 29.09%, the “Total Cell Count” value [4] was 171 and 196 and the “Population Apoptotic (%)” value [5] was 33.33% and 18.18%. For the same compound, the “Population Fragmented Nuclei (%)” value [5] was 9.22% and 7.42%, the “Population Healthy Nuclei (%)” value [5] was 83.87% and 87.77% and the “Population Hoechst High Intensity Objects (%)” value [5] was 0%. For the same compound, the “Population Membrane Permeable-Phenotype (%)” value [5] was 2.2% and 1%, the “Population Mitotic Cells (%)” value [5] was 66.67% and 81.82% and the “Population Normal (%)” value [5] was 100%. For the same compound, the “Population Pyknosed Nuclei (%)” value [5] was 6.91% and 4.8%, the “Population Tubulin-Different-Phenotype (%)” value [5] was 12.09% and 14.43% and the “Total Cell Count” value [5] was 217 and 229. For the same compound, the “Population Apoptotic (%)” value [6] was 22.22% and 18.18%, the “Population Healthy Nuclei (%)” value [6] was 74.18% and 91.26% and the “Population Hoechst High Intensity Objects (%)” value [6] was 0%. For the same compound, the “Population Membrane Permeable-Phenotype (%)” value [6] was 2.96% and 5.32%, the “Population Mitochondria Different-Phenotype (%)” value [6] was 14.81% and 5.32% and the “Population Mitotic Cells (%)” value [6] was 77.78% and 81.82%. The “Population Normal (%)” value [6] was 100%, the “Population Pyknosed Nuclei (%)” value [6] was 9.89% and 5.34% and the “Population Tubulin-Different-Phenotype (%)” value [6] was 14.81% and 30.32%. The “Total Cell Count” value [6] was 182 and 206.
`N[C@@]1(C(=O)O)CO[C@H]2[C@H](C(=O)O)[C@H]21` [LY-379268] was tested, and the “Population Apoptotic (%)” value [1] was 22% and 44%, the “Population Fragmented Nuclei (%)” value [1] was 17% and 33% and the “Population Healthy Nuclei (%)” value [1] was 70% and 43%. The “Population Hoechst High Intensity Objects (%)” value [1] was 1% and 10%, the “Population Membrane Permeable-Phenotype (%)” value [1] was 0% and 5% and the “Population Mitochondria Different-Phenotype (%)” value [1] was 2% and 1%. The “Population Mitotic Cells (%)” value [1] was 77% and 55%, the “Population Normal (%)” value [1] was 98% and 89% and the “Population Pyknosed Nuclei (%)” value [1] was 11% and 22%. For the same compound, the “Population Tubulin-Different-Phenotype (%)” value [1] was 25% and 45%, the “Total Cell Count” value [1] was 156 and 145 and the “Population Apoptotic (%)” value [2] was 29% and 21%. The “Population Fragmented Nuclei (%)” value [2] was 15%, the “Population Healthy Nuclei (%)” value [2] was 69% and 51% and the “Population Hoechst High Intensity Objects (%)” value [2] was 3%. The “Population Membrane Permeable-Phenotype (%)” value [2] was 0% and 4%, the “Population Mitochondria Different-Phenotype (%)” value [2] was 3% and 1% and the “Population Mitotic Cells (%)” value [2] was 70% and 78%. The “Population Normal (%)” value [2] was 96%, the “Population Pyknosed Nuclei (%)” value [2] was 14% and 33% and the “Population Tubulin-Different-Phenotype (%)” value [2] was 19% and 47%. For the same compound, the “Total Cell Count” value [2] was 187 and 128, the “Population Apoptotic (%)” value [3] was 36% and 47% and the “Population Fragmented Nuclei (%)” value [3] was 16% and 40%. For the same compound, the “Population Healthy Nuclei (%)” value [3] was 70% and 41%, the “Population Hoechst High Intensity Objects (%)” value [3] was 0% and 10% and the “Population Membrane Permeable-Phenotype (%)” value [3] was 0% and 4%. The “Population Mitochondria Different-Phenotype (%)” value [3] was 5% and 10%, the “Population Mitotic Cells (%)” value [3] was 63% and 52% and the “Population Normal (%)” value [3] was 99% and 89%. For the same compound, the “Population Pyknosed Nuclei (%)” value [3] was 12% and 18%, the “Population Tubulin-Different-Phenotype (%)” value [3] was 23% and 60% and the “Total Cell Count” value [3] was 152 and 125. The “Population Apoptotic (%)” value [4] was 66% and 22%, the “Population Fragmented Nuclei (%)” value [4] was 14% and 17% and the “Population Healthy Nuclei (%)” value [4] was 75% and 53%. The “Population Hoechst High Intensity Objects (%)” value [4] was 5% and 6%, the “Population Membrane Permeable-Phenotype (%)” value [4] was 0% and 2% and the “Population Mitochondria Different-Phenotype (%)” value [4] was 3% and 0%. For the same compound, the “Population Mitotic Cells (%)” value [4] was 33% and 77%, the “Population Normal (%)” value [4] was 94% and 93% and the “Population Pyknosed Nuclei (%)” value [4] was 10% and 28%. The “Population Tubulin-Different-Phenotype (%)” value [4] was 19% and 44%, the “Total Cell Count” value [4] was 189 and 133 and the “Population Apoptotic (%)” value [5] was 76% and 50%. The “Population Fragmented Nuclei (%)” value [5] was 22% and 33%, the “Population Healthy Nuclei (%)” value [5] was 68% and 55% and the “Population Hoechst High Intensity Objects (%)” value [5] was 3% and 11%. For the same compound, the “Population Membrane Permeable-Phenotype (%)” value [5] was 0% and 4%, the “Population Mitochondria Different-Phenotype (%)” value [5] was 5% and 7% and the “Population Mitotic Cells (%)” value [5] was 23% and 50%. For the same compound, the “Population Normal (%)” value [5] was 96% and 88%, the “Population Pyknosed Nuclei (%)” value [5] was 8% and 11% and the “Population Tubulin-Different-Phenotype (%)” value [5] was 26% and 59%. For the same compound, the “Total Cell Count” value [5] was 156 and 136, the “Population Apoptotic (%)” value [6] was 62% and 42% and the “Population Fragmented Nuclei (%)” value [6] was 14% and 27%. The “Population Healthy Nuclei (%)” value [6] was 72% and 56%, the “Population Hoechst High Intensity Objects (%)” value [6] was 1% and 7% and the “Population Membrane Permeable-Phenotype (%)” value [6] was 0% and 10%. The “Population Mitochondria Different-Phenotype (%)” value [6] was 0% and 5%, the “Population Mitotic Cells (%)” value [6] was 37% and 57% and the “Population Normal (%)” value [6] was 98% and 92%. For the same compound, the “Population Pyknosed Nuclei (%)” value [6] was 13% and 16%, the “Population Tubulin-Different-Phenotype (%)” value [6] was 19% and 47% and the “Total Cell Count” value [6] was 179 and 140.
